Compound activity from PubChem.
Compounds with a hit are over-represented: about 1.4% of the library has one in this group of screens.
TbMetRS inhib = Trypanosoma brucei MetRS inhibition; purified T. brucei MetRS, ATP depletion, Kinase-Glo luminescence; inhibition, % at 11.9 µM; 360,000 tested, 0.4% active; AID 624268;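 active means inhibition above a per-plate cutoff of the control wells' mean inhibition plus 3 SD, cut at about 5.5% in these data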;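 further: 0% = DMSO wells median and 100% = median of wells with control inhibitor compound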
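Test system: purified T. brucei MetRS enzyme. Also added: ATP, methionine and E. coli bulk tRNA substrates. Compound: 11.9 µM single point. Schedule: 15 min enzyme-compound preincubation, 2 h reaction, 10 min detection, 25 °C. Signal: luciferase luminescence of residual ATP, Kinase-Glo. Evaluation: percent inhibition versus plate control medians. Controls: DMSO wells, low control.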
HDAC3 inh = blocks human histone deacetylase 3; O15379; recombinant HDAC3, fluorogenic peptide/trypsin coupled, fluorescence; inhibition, % at 8.3 µM; 320,000 tested, 0.15% active; AID 2718; in the data active means inhibition above about 26%, passing the limit was not always enough; inconclusive means no clear call, values can overlap the other calls
Efflux pump inh = blocks antifungal efflux pumps in multiplex yeast assay; inhibition, % at 10 µM; AID 485275; S. cerevisiae Candida pump triplex, Nile Red efflux; 330,000 tested, 0.44% active;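 active means plate passing quality check with inhibition over a set limit, or well fluorescence over plate mean plus 4 SD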;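 further: Nile Red retained in pooled yeast measured as flow cytometry median fluorescence; 0% = buffer negative control and 100% = Enniatin B positive control; higher means more Nile Red kept so more efflux inhibition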
CR mimetic SO = yeast age-related superoxide inhibition as caloric restriction mimetic | S. cerevisiae aged cells, superoxide DHE fluorescence; stronger effect = lower value | superoxide response (% of plate mean), % at 10 µM | 330,000 tested, 0.18% active | AID 2690;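 active means superoxide response under a set limit, about three screen SD below normal, cut at about 65% in these data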;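 further: yeast aged for seven days with compound at 30 °C before DHE staining; 100% = average MFI of all compound-treated wells on the plate with controls excluded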
IDE act = IDE (human) activation, cell-based. 340,000 tested, 0.073% active. HEK cells, FAbeta-B cleavage, fluorescence polarization; 0% vehicle, 100% cell-free pure enzyme wells. activation, % at 5.96 µM. P14735;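 active means activation above the mean of all tested compounds plus 3 SD, set per screening campaign, cut at about 17% in these data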
IDE inh = inhibitors of human insulin-degrading enzyme in cells; HEK cells, FAbetaB cleavage, fluorescence polarization; inhibition, % at 5.59 µM; 320,000 tested, 0.41% active; AID 434962;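 active means percent inhibition above the average of all tested compounds plus 3 SD, set per screening campaign, cut at about 16% in these data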;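 further: IDE supplied by intact live HEK cells; FP after avidin binding of uncleaved biotin substrate so inhibition keeps polarization high; 0% = DMSO wells and 100% = 60 µM reference IDE inhibitor Ii1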
Superoxide pick = yeast aging superoxide inhibition, cherry pick confirmation | superoxide response (% of plate), % at 10 µM | shares compounds with CR mimetic SO | S. cerevisiae aging, superoxide DHE fluorescence; stronger effect = lower value | 850 tested, 1% active;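 active means superoxide signal below 65% of the plate average of sample wells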;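 further: cells aged with compound for 7 days at 30 degrees C before staining; 100% equals mean DHE fluorescence of all compound wells on the plate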
DHE counter = counter-screen for compounds affecting DHE oxidation and fluorescence in yeast; fluorescence response, % at 10 µM; S. cerevisiae BY4741, flow cytometry; stronger effect = lower value; AID 435000; 850 tested, under 10 active; shares compounds with CR mimetic SO;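 active means fluorescence response below 15%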;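 further: percent of the mean fluorescence averaged over all compound wells on the plate; lower means stronger quenching of DHE signal or ROS scavenging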
Numbers without * were called inactive; u = inconclusive; x = no result shown.

SMILES	TbMetRS inhib	HDAC3 inh	Efflux pump inh	CR mimetic SO	IDE act	IDE inh	Superoxide pick	DHE counter
O=C1N=c2ccccc2=C1c1sc(NS(=O)(=O)c2ccccc2)nc1O	-0.5	3.3	-0.1	92.3	-2.7	0.4	x	x
COC(=O)c1cccc2nc3c(C(C)O)cccc3nc12 (stereo unspecified)	-2.5	7.2	0.2	50.0*	2.9	-2.4	65.9	113.0
[O-]/[N+](=C\c1ccco1)c1ccc(Cl)cc1	0.5	6.4	0.0	67.6	-2.7	6.4	x	x
Cc1cc(/C=N/NC(=O)C(O)(c2ccccc2)c2ccccc2)c(C)n1-c1ccc(C(=O)O)cc1	-0.6	x	-0.3	55.5*	4.6	-4.3	96.4	105.2
C=CCn1c(SCC(=O)Nc2cc(C)ccc2OC)nnc1-c1ccco1	-0.7	-1.1	0.3	115.5	-1.0	4.8	95.8	91.1
C=CCNC(=S)NCC	-0.6	x	0.8	65.1*	5.0	1.7	97.8	96.5
COc1ccc(CNS(=O)(=O)c2ccc3oc(C(=O)O)c(C)c3c2)cc1	-0.8	3.8	-0.2	63.4*	6.0	-0.9	100.5	120.7
CCOC(=O)NC(=O)/C(C#N)=N/Nc1ccc(F)cc1	-0.5	8.1	-0.1	81.0	3.4	0.7	107.0	112.5
CCCOc1cc(C)c(S(=O)(=O)N2CCOCC2)cc1C	x	-1.8	-0.3	92.5	x	9.0	x	x
CC(C)c1ccc(NC(=O)Cn2c(=O)oc3ccccc32)cc1	-2.4	3.7	0.2	65.4*	1.4	1.9	94.9	110.1
CCSc1ncc(Cl)c(C(=O)Nc2ccccc2Cl)n1	-1.2	5.8	0.1	92.8	-5.8	4.7	108.0	101.4
Cc1ccc(C(=O)Nc2cccc(NC(=O)c3ccc(C)c([N+](=O)[O-])c3)n2)cc1[N+](=O)[O-]	-1.1	-3.4	-0.1	61.2*	4.4	4.2	94.1	103.8
COc1ccc([C@H]2C[C@@H](n3cc(C4CC4)nn3)[C@H](O)CN2CC2CCCCC2)cc1	-1.2	x	x	x	x	x	x	x
COc1ccc(OCc2nnc(SCc3ccc(C(=O)O)cc3)o2)cc1	0.2	3.2	-0.3	117.0	9.8	7.5	x	x
O=C(OCc1nc2ccsc2c(=O)[nH]1)c1cccc(S(=O)(=O)N2CCOCC2)c1	-0.1	-0.4	0.1	101.1	0.8	1.4	x	x
O=C1CCCN1C(=O)CSc1ncnc2sccc12	-0.6	x	x	x	-0.3	x	x	x
CC(=O)N/C(=C\c1ccc(F)cc1)C(=O)OCc1ccccc1	-0.8	-7.9	0.1	105.5	2.7	1.1	x	x
CCN(CC)S(=O)(=O)c1ccc(N2CCCC2)c(NC(=O)Cc2cc(OC)c(OC)c(OC)c2)c1	-0.3	6.4	-0.4	101.8	4.3	1.4	108.4	102.2
N#CCc1nn(-c2ccccc2)c2ncnc(N)c12	0.2	0.3	-0.1	88.2	3.9	5.0	102.2	103.1
CNC(=O)c1cccc(NC(=O)C(C)c2ccc3cc(OC)ccc3c2)c1 (stereo unspecified)	-0.2	-1.3	1.4	120.8	-0.1	-0.3	x	x
CC(C)CCn1c2ccccc2c2cc(CC(N)=O)ccc21	-0.1	12.8	-0.2	112.9	6.7	5.0	103.3	95.7
O=C(COc1ccc(S(=O)(=O)N2CCCC2)cc1)NCc1ccco1	0.0	3.8	0.1	119.0	4.7	0.3	x	x
CCOC(=O)N1CCN(C(=O)COC(=O)CN(C)S(=O)(=O)c2ccc(NC(C)=O)cc2)CC1	0.5	-0.3	0.1	96.0	-0.6	1.9	x	x
O=C(COC(=O)c1cccc(F)c1)Nc1ccc(Cl)cn1	-0.1	-3.8	-0.2	111.2	1.1	0.9	x	x
CCCCN(C)S(=O)(=O)c1ccc(C(=O)Nc2nnc(C3=COCCO3)o2)cc1	-0.7	5.4	0.1	117.6	0.7	-0.9	99.4	110.0
SMILES	TbMetRS inhib	HDAC3 inh	Efflux pump inh	CR mimetic SO	IDE act	IDE inh	Superoxide pick	DHE counter
Cc1ccc(CSc2ncnc3onc(C)c23)cc1	0.1	1.3	-0.1	58.5*	-0.2	3.9	111.6	110.6
O=S(=O)(NCCn1ccc2ccccc21)c1ccccc1	-1.1	0.5	-0.1	64.8*	6.5	1.0	110.1	107.0
Cc1cccc(CN2C(=O)CCSc3ccc(Cl)cc32)c1	-0.8	2.3	0.0	65.4*	-0.7	2.5	84.4	96.3
OCCOCCOCCn1c2ccccc2c2ccccc21	-0.1	-9.7	0.0	113.1	0.7	-4.8	105.1	105.0
O=c1cc(-c2ccccc2)nc2cc(-c3ccc(F)cc3)[nH]n12	-0.1	-7.9	0.1	106.0	0.1	1.4	92.3	93.5
CSc1ncc(Cl)c(C(=O)Nc2ccccc2Cl)n1	-0.1	x	-0.3	97.9	1.7	-5.8	101.2	89.4
O=C(CSc1nnc2n(C3CCCC3)c(=O)c3ccccc3n12)N1CCCCCC1	-0.1	3.7	0.0	90.2	-2.1	1.7	x	x
CC1(C)CSC(=S)N1S(=O)(=O)c1ccccc1	-0.4	-4.0	0.3	58.5*	-1.6	1.6	102.0	93.4
Cc1ccc(NC(=O)Cn2nc(C)c(S(=O)(=O)N(C)C)c2C)cc1C	-1.4	4.6	0.1	105.1	3.2	-2.5	x	x
O=C(NC(Cc1ccccc1)C(=O)O)/C(=C\c1ccc(Cl)cc1)NC(=O)c1ccccc1 (stereo unspecified)	0.7	-0.5	-0.1	99.1	0.9	-0.4	x	x
CCN(CC)C(=O)Cn1cc(C(=O)C(=O)N2CCN(C)CC2)c2ccccc21	-0.5	15.0	0.4	97.0	6.1	1.8	x	x
CCC(C)(C)NC(=O)C(c1ccc(OC)cc1)N(C(=O)CCC(=O)Nc1cc(C)on1)c1ccc2c(c1)OCCO2 (stereo unspecified)	-0.1	4.7	0.4	96.2	-2.6	0.6	x	x
C=CCn1c(SCC(=O)Nc2cc(C)c(Cl)cc2OC)nnc1-c1ccco1	-1.2	-19.9	0.0	97.5	0.7	-0.6	103.7	97.2
COc1ccccc1C1CCN(C(=O)c2ccccc2)CC1	-0.3	-1.6	-0.1	95.6	-3.4	-0.5	x	x
NNC(=O)Cn1c2ccccc2c2ccccc21	-0.6	0.2	0.0	105.0	0.2	6.0	105.1	90.4
CSc1ncc(Cl)c(C(=O)Nc2c(C)cccc2C)n1	-0.7	-9.2	0.1	106.0	-2.7	3.1	107.7	104.8
CC(C)c1ccc(/C=C/C(=O)NC(=S)Nc2ccc(CN3CCOCC3)cc2)cc1	-0.5	1.7	0.1	61.5*	-9.8	17.8*	101.5	91.8
CCOc1cc(N2CCOCC2)c(OCC)cc1NS(=O)(=O)c1ccc2c(c1)CC(=O)N2	0.0	x	x	x	x	x	x	x
NS(=O)(=O)c1ccc(NC(=S)NCc2ccccc2)cc1	0.4	3.5	-0.4	101.6	3.8	-0.3	x	x
CN(NC1OC(=O)c2ccccc21)c1ccc(Cl)cc1[N+](=O)[O-] (stereo unspecified)	-0.2	11.5	-0.1	55.3*	-1.0	2.9	82.6	111.4
CCNC(=O)N1c2ccc(OC)cc2C(C)=CC1(C)C	-1.4	2.8	0.1	61.1*	5.0	6.9	110.4	112.0
CCN1C(=O)CC(c2ccc(OC(C)C)cc2)C1=O (stereo unspecified)	-0.4	3.3	0.1	107.6	3.5	1.2	x	x
NC(=O)CCn1c2ccccc2c2ccccc21	-0.5	5.3	-0.1	102.2	-3.3	0.3	98.1	98.5
